≈ marks a conversion by molar mass, not a printed value.
How the values were obtained:
[1] = biological target: Human immunodeficiency virus type 1 protease (Human immunodeficiency virus 1, UniProt Q72874); experiment: Inhibition of HIV-1 protease
[2] = system: Human immunodeficiency virus 1; experiment: Ex vivo antiviral activity in H9 T-lymphoid cells infected with HIV-1(IIIB).; type: functional; conditions: read-out: MIC100
Summary of the method: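 Human H9 T-lymphoid cells acutely infected with HIV-1 IIIB isolate, MOI 0.01; compound added in DMSO at time of infection, refreshed every 2–3 days when culture sampled and half the medium replaced. Spread read by indirect immunofluorescence (anti-HIV-1 human serum primary antibody) at 14 days; MIC100 = minimum concentration completely preventing spread of infection through the culture, in nM.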

| SMILES | IC50 [1] [nM] | MIC [2] [µM] |
| --- | --- | --- |
| CC(C)(C)OC(=O)N[C@@H](Cc1ccccc1)[C@@H](O)C[C@@H](Cc1ccc(CO)cc1)C(=O)N[C@H]1c2ccccc2C[C@H]1O | 0.17 |  |
| CC(C)(C)OC(=O)N[C@@H](Cc1ccccc1)[C@@H](O)C[C@@H](Cc1ccc(O)cc1)C(=O)N[C@H]1c2ccccc2C[C@H]1O |  | 0.05 (≈ 0.028 µg/mL) |
| CC(C)C[C@H](NC(=O)[C@H](CCCc1ccccc1)C[C@H](O)[C@H](Cc1ccccc1)NC(=O)OC(C)(C)C)C(=O)N[C@@H](Cc1ccccc1)C(N)=O | 0.36 |  |
| CC(C)(C)OC(=O)N[C@@H](Cc1ccccc1)[C@@H](O)C[C@@H](Cc1ccccc1)C(=O)N[C@H]1c2ccccc2C[C@H]1O | 0.23 | 0.4 (≈ 0.218 µg/mL) |
| CC(C)(C)OC(=O)N[C@@H](Cc1ccccc1)[C@@H](O)C[C@@H](C/C=C/c1ccccc1)C(=O)N[C@H]1c2ccccc2C[C@H]1O | 0.23 | 0.4 (≈ 0.228 µg/mL) |
| CC(C)(C)OC(=O)N[C@@H](Cc1ccccc1)[C@@H](O)C[C@@H](Cc1ccc(C(F)(F)F)cc1)C(=O)N[C@H]1c2ccccc2C[C@H]1O | 0.26 |  |
| CN(C)Cc1ccc(C[C@H](C[C@H](O)[C@H](Cc2ccccc2)NC(=O)OC(C)(C)C)C(=O)N[C@H]2c3ccccc3C[C@H]2O)cc1 | 1.4 |  |
| CC(C)(C)OC(=O)N[C@@H](Cc1ccccc1)[C@@H](O)C[C@@H](C/C=C/c1ccc(OCCN2CCOCC2)cc1)C(=O)N[C@H]1c2ccccc2C[C@H]1O |  | 0.05 (≈ 0.035 µg/mL) |
| CC(C)(C)OC(=O)N[C@@H](Cc1ccccc1)[C@@H](O)C[C@@H](Cc1ccc(CCO)cc1)C(=O)N[C@H]1c2ccccc2C[C@H]1O | 0.16 | 0.05 (≈ 0.0294 µg/mL) |
| CC(C)(C)OC(=O)N[C@@H](Cc1ccccc1)[C@@H](O)C[C@@H](Cc1ccc(CCCN2CCSCC2)cc1)C(=O)N[C@H]1c2ccccc2C[C@H]1O | 1 |  |
| CC(C)(C)OC(=O)N[C@@H](Cc1ccccc1)[C@@H](O)C[C@@H](C/C=C/c1ccc(O)cc1)C(=O)N[C@H]1c2ccccc2C[C@H]1O | 0.17 | 0.2 (≈ 0.117 µg/mL) |
| CC(C)(C)OC(=O)N[C@@H](Cc1ccccc1)[C@@H](O)C[C@@H](Cc1ccc(CCC[N+](C)(C)C)cc1)C(=O)N[C@H]1c2ccccc2C[C@H]1O | 0.91 | 0.1 |
| CC(C)(C)OC(=O)N[C@@H](Cc1ccccc1)[C@@H](O)C[C@@H](Cc1ccc(F)cc1)C(=O)N[C@H]1c2ccccc2C[C@H]1O | 0.44 |  |
| COC(CCc1ccc(C[C@H](C[C@H](O)[C@H](Cc2ccccc2)NC(=O)OC(C)(C)C)C(=O)N[C@H]2c3ccccc3C[C@H]2O)cc1)OC | 0.08 |  |
| CC(C)(C)OC(=O)N[C@@H](Cc1ccccc1)[C@@H](O)C[C@@H](Cc1c(F)c(F)c(F)c(F)c1F)C(=O)N[C@H]1c2ccccc2C[C@H]1O | 0.6 |  |
| CC(C)(C)OC(=O)N[C@@H](Cc1ccccc1)[C@@H](O)C[C@@H](Cc1ccc(C(C)(C)C)cc1)C(=O)N[C@H]1c2ccccc2C[C@H]1O | 0.27 | 0.2 (≈ 0.12 µg/mL) |
| CC(C)C[C@H](NC(=O)[C@H](Cc1ccccc1)C[C@H](O)[C@H](Cc1ccccc1)NC(=O)OC(C)(C)C)C(=O)N[C@@H](Cc1ccccc1)C(N)=O | 0.42 | 3 (≈ 2.02 µg/mL) |
| CC[C@H](C[C@H](O)[C@H](Cc1ccccc1)NC(=O)OC(C)(C)C)C(=O)N[C@H]1c2ccccc2C[C@H]1O | 34.7 |  |
| CSc1ccc(C[C@H](C[C@H](O)[C@H](Cc2ccccc2)NC(=O)OC(C)(C)C)C(=O)N[C@H]2c3ccccc3C[C@H]2O)cc1 | 0.22 |  |
| CCCCCCCCCCCCCCC[C@H](C[C@H](O)[C@H](Cc1ccccc1)NC(=O)OC(C)(C)C)C(=O)N[C@H]1c2ccccc2C[C@H]1O | > 3000 |  |

| SMILES | IC50 [1] [nM] | MIC [2] [µM] |
| --- | --- | --- |
| C[S+]([O-])c1ccc(C[C@H](C[C@H](O)[C@H](Cc2ccccc2)NC(=O)OC(C)(C)C)C(=O)N[C@H]2c3ccccc3C[C@H]2O)cc1 (stereo partly specified) | 0.51 |  |
| CC(C)(C)OC(=O)N[C@@H](Cc1ccccc1)[C@@H](O)C[C@@H](Cc1ccc(CCCO)cc1)C(=O)N[C@H]1c2ccccc2C[C@H]1O | 0.1 | 0.05 (≈ 0.0301 µg/mL) |
| COCCOCOCCCc1ccc(C[C@H](C[C@H](O)[C@H](Cc2ccccc2)NC(=O)OC(C)(C)C)C(=O)N[C@H]2c3ccccc3C[C@H]2O)cc1 | 0.07 | 0.05 (≈ 0.0345 µg/mL) |
| CN(C)CCCc1ccc(C[C@H](C[C@H](O)[C@H](Cc2ccccc2)NC(=O)OC(C)(C)C)C(=O)N[C@H]2c3ccccc3C[C@H]2O)cc1 | 0.6 |  |
| CC(C)(C)OC(=O)N[C@@H](Cc1ccccc1)[C@@H](O)C[C@@H](Cc1ccc(CCCN2CCOCC2)cc1)C(=O)N[C@H]1c2ccccc2C[C@H]1O | 0.43 | 0.2 (≈ 0.134 µg/mL) |
| CC(C)(C)OC(=O)N[C@@H](Cc1ccccc1)[C@@H](O)C[C@@H](Cc1ccc(S(C)(=O)=O)cc1)C(=O)N[C@H]1c2ccccc2C[C@H]1O | 0.17 |  |
| COCCN(CCCc1ccc(C[C@H](C[C@H](O)[C@H](Cc2ccccc2)NC(=O)OC(C)(C)C)C(=O)N[C@H]2c3ccccc3C[C@H]2O)cc1)CCOC | 0.59 | 0.2 (≈ 0.144 µg/mL) |
| CC(C)C[C@H](NC(=O)[C@H](Cc1ccc(-c2ccccc2)cc1)C[C@H](O)[C@H](Cc1ccccc1)NC(=O)OC(C)(C)C)C(=O)N[C@@H](Cc1ccccc1)C(N)=O | 0.43 |  |
| CC(C)C[C@H](NC(=O)[C@H](Cc1cccc2ccccc12)C[C@H](O)[C@H](Cc1ccccc1)NC(=O)OC(C)(C)C)C(=O)N[C@@H](Cc1ccccc1)C(N)=O | 1.2 |  |
| Cc1ccc(C[C@H](C[C@H](O)[C@H](Cc2ccccc2)NC(=O)OC(C)(C)C)C(=O)N[C@H]2c3ccccc3C[C@H]2O)cc1 | 0.29 | 0.2 (≈ 0.112 µg/mL) |
| CC(C)(C)OC(=O)N[C@@H](Cc1ccccc1)[C@@H](O)C[C@@H](Cc1ccc(CN2CCOCC2)cc1)C(=O)N[C@H]1c2ccccc2C[C@H]1O | 1.15 | 0.1 (≈ 0.0644 µg/mL) |
| CC(C)(C)OC(=O)N[C@@H](Cc1ccccc1)[C@@H](O)C[C@@H](Cc1ccc(I)cc1)C(=O)N[C@H]1c2ccccc2C[C@H]1O | 0.72 |  |
| CC(C)(C)OC(=O)N[C@@H](Cc1ccccc1)[C@@H](O)C[C@@H](CCc1cnc2ccccc2n1)C(=O)N[C@H]1c2ccccc2C[C@H]1O | 0.17 |  |
| CC(C)(C)OC(=O)N[C@@H](Cc1ccccc1)[C@@H](O)C[C@@H](Cc1ccc([N+](=O)[O-])cc1)C(=O)N[C@H]1c2ccccc2C[C@H]1O | 0.27 |  |
| C[C@H](C[C@H](O)[C@H](Cc1ccccc1)NC(=O)OC(C)(C)C)C(=O)N[C@H]1c2ccccc2C[C@H]1O | 62.7 |  |
| CC(C)C[C@H](NC(=O)[C@H](C/C=C/c1ccccc1)C[C@H](O)[C@H](Cc1ccccc1)NC(=O)OC(C)(C)C)C(=O)N[C@@H](Cc1ccccc1)C(N)=O | 0.23 | 6 (≈ 4.19 µg/mL) |
| CC(C)C[C@H](NC(=O)[C@H](C)C[C@H](O)[C@H](Cc1ccccc1)NC(=O)OC(C)(C)C)C(=O)N[C@@H](Cc1ccccc1)C(N)=O | 6 |  |
| COCCOCOCCc1ccc(C[C@H](C[C@H](O)[C@H](Cc2ccccc2)NC(=O)OC(C)(C)C)C(=O)N[C@H]2c3ccccc3C[C@H]2O)cc1 | 0.13 | 0.1 (≈ 0.0677 µg/mL) |
| CC(C)(C)OC(=O)N[C@@H](Cc1ccccc1)[C@@H](O)C[C@@H](Cc1cccc(O)c1)C(=O)N[C@H]1c2ccccc2C[C@H]1O | 0.21 |  |
| CC(C)(C)OC(=O)N[C@@H](Cc1ccccc1)[C@@H](O)C[C@@H](Cc1ccc(N)cc1)C(=O)N[C@H]1c2ccccc2C[C@H]1O | 0.31 | 0.2 (≈ 0.112 µg/mL) |

From ChEMBL document CHEMBL1126244, “HIV-1 protease inhibitors based on hydroxyethylene dipeptide isosteres: an investigation into the role of the P1' side chain on structure-activity” (J Med Chem, 1992)
